Reference: ChEMBL document CHEMBL1124503, “The role of position 4 in angiotensin II antagonism: a structure-activity study” (J Med Chem, 1989)
*1 amine or outer side, *2 acyl side, *3 side chain or, on linkers, in order; H or OH if unused. Where a SMILES comes first, the peptide text is derived from it. [ ]: non-standard residue; d: D form. Phe(4-SO2NH2) = N[C@@H](Cc1ccc(S(N)(=O)=O)cc1)C(=O)O; Phe(4-NO2) = N[C@@H](Cc1ccc([N+](=O)[O-])cc1)C(=O)O; Phe(4-SO3H) = N[C@@H](Cc1ccc(S(=O)(=O)O)cc1)C(=O)O; X2 = CC(=O)NCSc1ccc(C[C@H](N[*:1])C(=O)[*:2])cc1; Phe(4-B(OH)2) = N[C@@H](Cc1ccc(B(O)O)cc1)C(=O)O; Phe(4-Cl) = N[C@@H](Cc1ccc(Cl)cc1)C(=O)O; X1 = O=C([C@H](Cc1ccc(S)cc1)N[*:1])[*:2]; Phe(4-NH2) = Nc1ccc(C[C@H](N)C(=O)O)cc1; Phe(4-F) = N[C@@H](Cc1ccc(F)cc1)C(=O)O; Sar = CNCC(=O)O

Key:
Oryctolagus cuniculus = species: Oryctolagus cuniculus; assay: Antagonist activity pA2, was measured in the in vitro rabbit aorta strip assay; format: functional; conditions: read-out: pA2 (converted)
Summary of the method: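 Isolated rabbit aorta strip (method of Rioux et al.); pA2 against the ANG II dose-response curve, determined at low antagonist doses within the competitive-inhibition range.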

[1] = target: Angiotensin II receptor (Rattus norvegicus) (UniProt P29089+P25095+P35351); assay: In vivo blood pressure increase produced by a 1 ug bolus i.v.; format: functional, organism-based
Summary of the method: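 Rat blood pressure assay (Regoli et al.); agonist activity read as the mmHg rise in blood pressure after a 1 μg intravenous bolus of compound.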

Rattus norvegicus [2] = assay: Residual ANG II-like antagonist activity, ID50 was measured in vivo, in the rat blood pressure assay; format: functional
[3] = test system: Angiotensin II receptor (Oryctolagus cuniculus); assay: Angiotensin II-like agonist activity, measured in the in vitro rabbit aorta strip assay
Rattus norvegicus [4] = species: Rattus norvegicus; assay: Antagonist activity pA2, was measured in the in vitro rat uterus strip assay; format: functional; conditions: read-out: pA2 (converted)

Row | Compound | Kb (Oryctolagus cuniculus) | Blood pressure [1] | ID50 (Rattus norvegicus [2]) | Activity [3] | Kb (Rattus norvegicus [4])
1 | CC[C@H](C)[C@H](NC(=O)[C@@H]1CCCN1C(=O)[C@H](Cc1c[nH]cn1)NC(=O)[C@@H](NC(=O)[C@H](Cc1ccccc1)NC(=O)[C@@H](NC(=O)[C@H](CCCN=C(N)N)NC(=O)CNC)C(C)C)[C@@H](C)CC)C(=O)O (H-[Sar]RVFIHPI-OH) | 3.16 nM | 2.7 mmHg | 80 ng min-1 rat-1 | 0% | –
2 | CCOc1ccc(C[C@H](NC(=O)[C@@H](NC(=O)[C@H](CCCN=C(N)N)NC(=O)CNC)C(C)C)C(=O)N[C@H](C(=O)N[C@@H](Cc2c[nH]cn2)C(=O)N2CCC[C@H]2C(=O)N[C@@H](Cc2ccccc2)C(=O)O)[C@@H](C)CC)cc1 | – | 2.5 mmHg | 150 ng min-1 rat-1 | 0.1% | > 1000 nM
3 | CC[C@H](C)[C@H](NC(=O)[C@H](Cc1ccc(F)cc1)NC(=O)[C@@H](NC(=O)[C@H](CCCN=C(N)N)NC(=O)CNC)C(C)C)C(=O)N[C@@H](Cc1c[nH]cn1)C(=O)N1CCC[C@H]1C(=O)N[C@H](Cc1ccccc1)C(=O)O | 141 nM | 10 mmHg | 50 ng min-1 rat-1 | 0% | –
4 | H-DRVYIHPL-OH | 1.66 nM | – | – | < 0.1% | –
5 | CC[C@H](C)[C@H](NC(=O)[C@@H]1CCCN1C(=O)[C@H](Cc1c[nH]cn1)NC(=O)[C@@H](NC(=O)[C@H](Cc1ccc(B(O)O)cc1)NC(=O)[C@@H](NC(=O)[C@H](CCCN=C(N)N)NC(=O)CNC)C(C)C)[C@@H](C)CC)C(=O)O (H-[Sar]RV[Phe(4-B(OH)2)]IHPI-OH) | 2000 nM | 0 mmHg | 500 ng min-1 rat-1 | 0% | –
6 | CC[C@H](C)[C@H](NC(=O)[C@H](Cc1ccc(S(N)(=O)=O)cc1)NC(=O)[C@@H](NC(=O)[C@H](CCCN=C(N)N)NC(=O)CNC)C(C)C)C(=O)N[C@@H](Cc1c[nH]cn1)C(=O)N1CCC[C@H]1C(=O)N[C@@H](Cc1ccccc1)C(=O)O (H-[Sar]RV[Phe(4-SO2NH2)]IHPF-OH) | – | – | – | 0.9% | –
7 | H-DRVFIHPY-OH | – | – | – | – | 240 nM
8 | CC[C@H](C)[C@H](NC(=O)[C@H](Cc1ccc(O)cc1)NC(=O)[C@@H](NC(=O)[C@H](CCCN=C(N)N)NC(=O)CNC)C(C)C)C(=O)N[C@@H](Cc1c[nH]cn1)C(=O)N1CCC[C@H]1C(=O)N[C@H](Cc1ccc(O)cc1)C(=O)O | 5.62 nM | 15 mmHg | 20 ng min-1 rat-1 | 0% | –
9 | CC[C@H](C)[C@H](NC(=O)[C@@H]1CCCN1C(=O)[C@H](Cc1c[nH]cn1)NC(=O)[C@@H](NC(=O)[C@H](Cc1ccc(F)cc1)NC(=O)[C@@H](NC(=O)[C@H](CCCN=C(N)N)NC(=O)CNC)C(C)C)[C@@H](C)CC)C(=O)O (H-[Sar]RV[Phe(4-F)]IHPI-OH) | 158 nM | 0 mmHg | 750 ng min-1 rat-1 | 0% | –
10 | CC[C@H](C)[C@H](NC(=O)[C@H](Cc1ccc(B(O)O)cc1)NC(=O)[C@@H](NC(=O)[C@H](CCCN=C(N)N)NC(=O)CNC)C(C)C)C(=O)N[C@@H](Cc1c[nH]cn1)C(=O)N1CCC[C@H]1C(=O)N[C@@H](Cc1ccccc1)C(=O)O (H-[Sar]RV[Phe(4-B(OH)2)]IHPF-OH) | – | – | – | 10% | –
11 | CC[C@H](C)[C@H](NC(=O)C1CCCN1C(=O)[C@H](Cc1c[nH]cn1)NC(=O)[C@@H](NC(=O)[C@H](Cc1ccc(O)cc1)NC(=O)[C@@H](NC(=O)[C@H](CCCN=C(N)N)NC(=O)CNC)C(C)C)[C@@H](C)CC)C(=O)O (single isomer, unassigned) | 0.794 nM | 10 mmHg | 10 ng min-1 rat-1 | – | –
12 | H-DRVYIHPC-OH | – | – | – | – | 6.03 nM
13 | CC[C@H](C)[C@H](NC(=O)[C@H](Cc1ccccc1)NC(=O)[C@@H](NC(=O)[C@H](CCCN=C(N)N)NC(=O)CNC)C(C)C)C(=O)N[C@@H](Cc1c[nH]cn1)C(=O)N1CCC[C@H]1C(=O)N[C@@H](Cc1ccccc1)C(=O)O (H-[Sar]RVFIHPF-OH) | 12.6 nM | – | – | 22% | –
14 | CC[C@H](C)[C@H](NC(=O)[C@H](Cc1ccc(S(=O)(=O)O)cc1)NC(=O)[C@@H](NC(=O)[C@H](CCCN=C(N)N)NC(=O)CNC)C(C)C)C(=O)N[C@@H](Cc1c[nH]cn1)C(=O)N1CCC[C@H]1C(=O)N[C@@H](Cc1ccccc1)C(=O)O (H-[Sar]RV[Phe(4-SO3H)]IHPF-OH) | > 1000 nM | – | – | 0% | –
15 | CC[C@H](C)[C@H](NC(=O)[C@H](Cc1ccc(SCNC(C)=O)cc1)NC(=O)[C@@H](NC(=O)[C@H](CCCN=C(N)N)NC(=O)CNC)C(C)C)C(=O)N[C@@H](Cc1c[nH]cn1)C(=O)N1CCC[C@H]1C(=O)N[C@@H](Cc1ccccc1)C(=O)O (H-[Sar]RV[X2]IHPF-OH) | 8.13 nM | – | – | 9% | –
16 | CC[C@H](C)[C@H](NC(=O)[C@@H]1CCCN1C(=O)[C@H](Cc1c[nH]cn1)NC(=O)[C@@H](NC(=O)[C@H](Cc1ccc(O)cc1)NC(=O)[C@@H](NC(=O)[C@H](CCCN=C(N)N)NC(=O)[C@@H](N)CC(=O)O)C(C)C)[C@@H](C)CC)C(=O)O | – | – | – | – | 5.01 nM
17 | CCOc1ccc(C[C@H](NC(=O)[C@@H](NC(=O)[C@H](CCCN=C(N)N)NC(=O)CNC)C(C)C)C(=O)N[C@H](C(=O)N[C@@H](Cc2c[nH]cn2)C(=O)N2CCC[C@H]2C(=O)N[C@H](C(=O)O)[C@@H](C)CC)[C@@H](C)CC)cc1 | > 1000 nM | 5 mmHg | >1000 ng min-1 rat-1 | 0% | –
18 | CC[C@H](C)[C@H](NC(=O)[C@H](Cc1ccc(O)cc1)NC(=O)[C@@H](NC(=O)[C@H](CCCN=C(N)N)NC(=O)CNC)C(C)C)C(=O)N[C@@H](Cc1c[nH]cn1)C(=O)N1CCC[C@H]1C(=O)N[C@H](Cc1ccccc1)C(=O)O | 1 nM | 10 mmHg | 12.5 ng min-1 rat-1 | – | –
19 | CC[C@H](C)[C@H](NC(=O)[C@H](Cc1ccc(O)cc1)NC(=O)[C@@H](NC(=O)[C@H](CCCN=C(N)N)NC(=O)CNC)C(C)C)C(=O)N[C@@H](Cc1c[nH]cn1)C(=O)N1CCC[C@H]1C(=O)N[C@@H](Cc1ccccc1)C(=O)O | – | 50 mmHg | – | – | –
20 | CC[C@H](C)[C@H](NC(=O)[C@@H]1CCCN1C(=O)[C@H](Cc1c[nH]cn1)NC(=O)[C@@H](NC(=O)[C@H](Cc1ccc([N+](=O)[O-])cc1)NC(=O)[C@@H](NC(=O)[C@H](CCCN=C(N)N)NC(=O)CNC)C(C)C)[C@@H](C)CC)C(=O)O (H-[Sar]RV[Phe(4-NO2)]IHPI-OH) | 79.4 nM | 5 mmHg | – | 0% | –
21 | CC[C@H](C)[C@H](NC(=O)[C@H](Cc1ccc(F)cc1)NC(=O)[C@@H](NC(=O)[C@H](CCCN=C(N)N)NC(=O)[C@@H](N)CC(=O)O)C(C)C)C(=O)N[C@@H](Cc1c[nH]cn1)C(=O)N1CCC[C@H]1C(=O)N[C@@H](Cc1ccccc1)C(=O)O (H-DRV[Phe(4-F)]IHPF-OH) | – | – | – | – | 501 nM
22 | CC[C@H](C)[C@H](NC(=O)[C@H](Cc1ccc(N)cc1)NC(=O)[C@@H](NC(=O)[C@H](CCCN=C(N)N)NC(=O)CNC)C(C)C)C(=O)N[C@@H](Cc1c[nH]cn1)C(=O)N1CCC[C@H]1C(=O)N[C@@H](Cc1ccccc1)C(=O)O (H-[Sar]RV[Phe(4-NH2)]IHPF-OH) | – | – | – | 15% | –
23 | CC[C@H](C)[C@H](NC(=O)[C@H](Cc1ccccc1)NC(=O)[C@@H](NC(=O)[C@H](CCCN=C(N)N)NC(=O)CNC)C(C)C)C(=O)N[C@@H](Cc1c[nH]cn1)C(=O)N1CCC[C@H]1C(=O)N[C@@H](Cc1ccc(O)cc1)C(=O)O | 31.6 nM | 5.5 mmHg | 50 ng min-1 rat-1 | 0% | –
24 | CC[C@H](C)[C@H](NC(=O)[C@@H]1CCCN1C(=O)[C@H](Cc1c[nH]cn1)NC(=O)[C@@H](NC(=O)[C@H](Cc1ccc(OC)cc1)NC(=O)[C@@H](NC(=O)[C@H](CCCN=C(N)N)NC(=O)CNC)C(C)C)[C@@H](C)CC)C(=O)O | 79.4 nM | 3 mmHg | 100 ng min-1 rat-1 | 0% | –
25 | CC[C@H](C)[C@H](NC(=O)[C@H](Cc1ccc(F)cc1)NC(=O)[C@@H](NC(=O)[C@H](CCCN=C(N)N)NC(=O)CNC)C(C)C)C(=O)N[C@@H](Cc1c[nH]cn1)C(=O)N1CCC[C@H]1C(=O)N[C@@H](Cc1ccccc1)C(=O)O | 31.6 nM | 22 mmHg | 150 ng min-1 rat-1 | 0% | –
26 | CC[C@H](C)[C@H](NC(=O)[C@H](Cc1ccc(Cl)cc1)NC(=O)[C@@H](NC(=O)[C@H](CCCN=C(N)N)NC(=O)CNC)C(C)C)C(=O)N[C@@H](Cc1c[nH]cn1)C(=O)N1CCC[C@H]1C(=O)N[C@@H](Cc1ccccc1)C(=O)O (H-[Sar]RV[Phe(4-Cl)]IHPF-OH) | 31.6 nM | 5.5 mmHg | 30 ng min-1 rat-1 | 0% | –
27 | CC[C@H](C)[C@H](NC(=O)[C@H](Cc1ccc(S)cc1)NC(=O)[C@@H](NC(=O)[C@H](CCCN=C(N)N)NC(=O)CNC)C(C)C)C(=O)N[C@@H](Cc1c[nH]cn1)C(=O)N1CCC[C@H]1C(=O)N[C@@H](Cc1ccccc1)C(=O)O (H-[Sar]RV[X1]IHPF-OH) | > 1000 nM | – | – | 0.9% | –
28 | CC[C@H](C)[C@H](NC(=O)[C@H](Cc1ccccc1)NC(=O)[C@@H](NC(=O)[C@H](CCCN=C(N)N)NC(=O)CNC)C(C)C)C(=O)N[C@@H](Cc1c[nH]cn1)C(=O)N1CCC[C@H]1C(=O)N[C@H](Cc1ccc(O)cc1)C(=O)O | 100 nM | 5 mmHg | 30 ng min-1 rat-1 | 0% | –
29 | CC[C@H](C)[C@H](NC(=O)[C@H](Cc1ccc(OC)cc1)NC(=O)[C@@H](NC(=O)[C@H](CCCN=C(N)N)NC(=O)CNC)C(C)C)C(=O)N[C@@H](Cc1c[nH]cn1)C(=O)N1CCC[C@H]1C(=O)N[C@@H](Cc1ccccc1)C(=O)O | 79.4 nM | 20 mmHg | 250 ng min-1 rat-1 | 0% | –
30 | CC[C@H](C)[C@H](NC(=O)[C@@H]1CCCN1C(=O)[C@H](Cc1c[nH]cn1)NC(=O)[C@@H](NC(=O)[C@H](Cc1ccc(Cl)cc1)NC(=O)[C@@H](NC(=O)[C@H](CCCN=C(N)N)NC(=O)CNC)C(C)C)[C@@H](C)CC)C(=O)O (H-[Sar]RV[Phe(4-Cl)]IHPI-OH) | > 1000 nM | 2 mmHg | 500 ng min-1 rat-1 | 0% | –
